Source: ChEMBL document CHEMBL1139470, “Benzophenone-based farnesyltransferase inhibitors with high activity against Trypanosoma cruzi” (J Med Chem, 2005)

How the values were obtained:
Trypanosoma cruzi = assay: Inhibition of Trypanosoma cruzi Tulahuen in BALB/c mouse blood; assay type: functional
Method in brief: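 Trypomastigote lysis assay: mouse blood (from infected BALB/c, cardiac puncture) holding 5 × 10^4 bloodstream trypomastigotes per well, compound added from 10 mM DMSO stock diluted in BHI; DMSO controls (final 1/1000). 24 h at 4 °C, then microscopic counting at 400×. Triplicates, experiments repeated 3–4 times; lysis relative to control; LC50 = minimal concentration lysing 50%.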

[1] = Cytotoxicity against HeLa cells after 72 hrs; assay type: cell-based; settings: human
Method in brief: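 HeLa cells grown in RPMI 1640 with 10% heat-inactivated FBS and gentamicin, then harvested in log phase by trypsinization. About 10 000 cells/well were preincubated 48 h before compound addition (10 mM DMSO stock diluted 1:200 in medium). Cells were exposed 72 h at 37 °C, 5% CO2, fixed with glutaraldehyde and stained with methylene blue. Stain was eluted with HCl and OD read at 660 nm to give CC50.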

[2] = Inhibition of Saccharomyces cerevisiae FTase
Vero [3] = assay: Effect on Vero cell morphology at 100 uM; assay type: functional, cell-based; settings: Chlorocebus sabaeus
Method in brief: (§1)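 Vero cells cultured in RPMI 1640 with 5% heat-inactivated FBS. 10^4 cells/well were incubated with compound at 37 °C, 5% CO2, in triplicate per concentration. DMSO was the diluent at a final 1/1000, and DMSO-only wells served as control. Toxicity was judged by cell morphology and confluent growth.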

Vero [4] = assay: Cytotoxicity against Vero cells at 100 uM; assay type: cell-based; settings: chlorocebus sabaeus; method in brief: as §1
Mus musculus [5] = assay: Survival of BALB/c mouse infected with Trypanosoma cruzi trypomastigotes at 3.2 mg/kg/day relative to control; assay type: functional
Method in brief: (§2)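 Male BALB/c mice, 60 days old, infected intraperitoneally with 500 bloodstream trypomastigotes (groups of five; untreated infected controls, six). Oral dosing (25 µL) from 30 min post-infection, five times weekly, 39 doses total (21 at 3.2 mg/kg/day). Control mice got physiological solution. Parasitemia checked by tail-blood microscopy twice weekly. Survival recorded to day 115 pi.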

Mus musculus [6] = assay: Survival of BALB/c mouse infected with Trypanosoma cruzi trypomastigotes at 6.4 mg/kg/day relative to control; assay type: functional; method in brief: as §2
Mus musculus [7] = assay: Survival of BALB/c mouse infected with Trypanosoma cruzi trypomastigotes at 7 mg/kg/day relative to control; assay type: functional; method in brief: as §2

Compound	LC50 (Trypanosoma cruzi) [nM]	CC50 at 72 h [1] [nM]	IC50 [2] [nM]	further results
CC(C)C[C@H](N)C(=O)Nc1ccc(NC(=O)/C=C/c2ccc(-c3ccc([N+](=O)[O-])cc3)o2)cc1C(=O)c1ccccc1	1000	> 83000	360	–
N[C@H](Cc1ccccc1)C(=O)Nc1ccc(NC(=O)/C=C/c2ccc(-c3ccc([N+](=O)[O-])cc3)o2)cc1C(=O)c1ccccc1	1	> 78000	116	Activity (Vero [3]): Non-toxic; Activity (Vero [4]): Non-toxic; survival at 3.2 mg/kg/day (Mus musculus [5]): 0%; survival at 6.4 mg/kg/day (Mus musculus [6]): 80%
O=C(/C=C/c1ccc(-c2ccc([N+](=O)[O-])cc2)o1)Nc1ccc(NC(=O)C(c2ccccc2)N2CCN(Cc3ccccc3)CC2)c(C(=O)c2ccccc2)c1 (configuration not stated)	50000	–	660	–
O=C(/C=C/c1ccc(-c2ccc([N+](=O)[O-])cc2)o1)Nc1ccc(NC(=O)C(c2ccccc2)N2CCCCC2)c(C(=O)c2ccccc2)c1 (configuration not stated)	50000	–	455	–
O=C1CCN(C(C(=O)Nc2ccc(NC(=O)/C=C/c3ccc(-c4ccc([N+](=O)[O-])cc4)o3)cc2C(=O)c2ccccc2)c2ccccc2)CC1 (configuration not stated)	1000	–	–	–
N[C@H](C(=O)Nc1ccc(NC(=O)/C=C/c2ccc(-c3ccc([N+](=O)[O-])cc3)o2)cc1C(=O)c1ccccc1)c1ccccc1	> 50000	> 80000	46	–
N[C@@H](C(=O)Nc1ccc(NC(=O)/C=C/c2ccc(-c3ccc([N+](=O)[O-])cc3)o2)cc1C(=O)c1ccccc1)c1ccccc1	> 50000	> 80000	8	–
CCc1ccc(-c2ccc(/C=C/C(=O)Nc3ccc(NC(=O)Cc4ccc(C)cc4)c(C(=O)c4ccccc4)c3)o2)cc1	50000	–	90	–
CCN1CCN(C(C(=O)Nc2ccc(NC(=O)/C=C/c3ccc(-c4ccc([N+](=O)[O-])cc4)o3)cc2C(=O)c2ccccc2)c2ccccc2)CC1 (configuration not stated)	> 50000	–	> 10000	–
O=C(/C=C/c1ccc(-c2ccc([N+](=O)[O-])cc2)o1)Nc1ccc(NC(=O)Cc2ccc(C(F)(F)F)cc2)c(C(=O)c2ccccc2)c1	50000	> 57000	26	–
N[C@@H](Cc1c[nH]c2ccccc12)C(=O)Nc1ccc(NC(=O)/C=C/c2ccc(-c3ccc([N+](=O)[O-])cc3)o2)cc1C(=O)c1ccccc1	10000	–	580	–
Cc1ccc(CC(=O)Nc2ccc(NC(=O)/C=C/c3ccc(-c4ccc([N+](=O)[O-])cc4)o3)cc2C(=O)c2ccccc2)cc1	> 100000	> 85000	35	–
CC(C)C[C@@H](N)C(=O)Nc1ccc(NC(=O)/C=C/c2ccc(-c3ccc([N+](=O)[O-])cc3)o2)cc1C(=O)c1ccccc1	100	47800	500	–
NC(Cc1ccc(C(F)(F)F)cc1)C(=O)Nc1ccc(NC(=O)/C=C/c2ccc(-c3ccc([N+](=O)[O-])cc3)o2)cc1C(=O)c1ccccc1 (configuration not stated)	50000	–	95	–
N[C@@H](Cc1ccc(Cl)cc1)C(=O)Nc1ccc(NC(=O)/C=C/c2ccc(-c3ccc([N+](=O)[O-])cc3)o2)cc1C(=O)c1ccccc1	1000	> 74500	60	–
CSCC[C@@H](N)C(=O)Nc1ccc(NC(=O)/C=C/c2ccc(-c3ccc([N+](=O)[O-])cc3)o2)cc1C(=O)c1ccccc1	> 10000	> 81000	500	–
CC[C@H](C)[C@H](N)C(=O)Nc1ccc(NC(=O)/C=C/c2ccc(-c3ccc([N+](=O)[O-])cc3)o2)cc1C(=O)c1ccccc1	100	> 83000	150	–

Compound	LC50 (Trypanosoma cruzi) [nM]	CC50 at 72 h [1] [nM]	IC50 [2] [nM]	further results
CC(C)(C)OC(=O)NC(Cc1ccc(C(F)(F)F)cc1)C(=O)Nc1ccc(NC(=O)/C=C/c2ccc(-c3ccc([N+](=O)[O-])cc3)o2)cc1C(=O)c1ccccc1 (configuration not stated)	> 50000	–	285	–
O=C(/C=C/c1ccc(-c2ccc([N+](=O)[O-])cc2)o1)Nc1ccc(NC(=O)C(c2ccccc2)N2CCOCC2)c(C(=O)c2ccccc2)c1 (configuration not stated)	50000	> 76000	660	–
O=C(/C=C/c1ccc(-c2ccc([N+](=O)[O-])cc2)o1)Nc1ccc(NC(=O)C(c2ccccc2)N2CCN(C3CCCCC3)CC2)c(C(=O)c2ccccc2)c1 (configuration not stated)	1000	42000	340	–
CSCC[C@H](N)C(=O)Nc1ccc(NC(=O)/C=C/c2ccc(-c3ccc([N+](=O)[O-])cc3)o2)cc1C(=O)c1ccccc1	> 10000	> 81000	1770	–
CN1CCN(C(C(=O)Nc2ccc(NC(=O)/C=C/c3ccc(-c4ccc([N+](=O)[O-])cc4)o3)cc2C(=O)c2ccccc2)c2ccccc2)CC1 (configuration not stated)	10000	37000	10	–
NC(C(=O)Nc1ccc(NC(=O)/C=C/c2ccc(-c3ccc([N+](=O)[O-])cc3)o2)cc1C(=O)c1ccccc1)c1ccc(C(F)(F)F)cc1 (configuration not stated)	10000	–	17	–
N[C@@H](Cc1ccccc1)C(=O)Nc1ccc(NC(=O)/C=C/c2ccc(-c3ccc([N+](=O)[O-])cc3)o2)cc1C(=O)c1ccccc1	> 10000	> 79000	3	–
CC(C)NC(=O)CN1CCN(C(C(=O)Nc2ccc(NC(=O)/C=C/c3ccc(-c4ccc([N+](=O)[O-])cc4)o3)cc2C(=O)c2ccccc2)c2ccccc2)CC1 (configuration not stated)	> 50000	–	340	–
N[C@H](Cc1ccc(Cl)cc1)C(=O)Nc1ccc(NC(=O)/C=C/c2ccc(-c3ccc([N+](=O)[O-])cc3)o2)cc1C(=O)c1ccccc1	> 10000	> 74500	70	–
CCCN1CCN(C(C(=O)Nc2ccc(NC(=O)/C=C/c3ccc(-c4ccc([N+](=O)[O-])cc4)o3)cc2C(=O)c2ccccc2)c2ccccc2)CC1 (configuration not stated)	10	68000	125	Activity (Vero [3]): Non-toxic; Activity (Vero [4]): Non-toxic; survival at 7 mg/kg/day (Mus musculus [7]): 60%
O=C(/C=C/c1ccc(-c2ccc([N+](=O)[O-])cc2)o1)Nc1ccc(NC(=O)C(c2ccccc2)N2CCN(CCO)CC2)c(C(=O)c2ccccc2)c1 (configuration not stated)	10000	71000	430	–
NC(C(=O)Nc1ccc(NC(=O)/C=C/c2ccc(-c3ccc([N+](=O)[O-])cc3)o2)cc1C(=O)c1ccccc1)c1ccc(F)cc1 (configuration not stated)	50000	> 78000	25	–
Cc1ccc(CC(=O)Nc2ccc(NC(=O)/C=C/c3ccc(-c4ccc(S(C)(=O)=O)cc4)o3)cc2C(=O)c2ccccc2)cc1	50000	–	30	–
O=C(/C=C/c1ccc(-c2ccc([N+](=O)[O-])cc2)o1)Nc1ccc(NC(=O)C(c2ccccc2)N2CCN(c3ccccc3)CC2)c(C(=O)c2ccccc2)c1 (configuration not stated)	> 50000	–	300	–
CN1CCN(C(C(=O)Nc2ccc(NC(=O)/C=C/c3ccc(-c4ccc([N+](=O)[O-])cc4)o3)cc2C(=O)c2ccccc2)c2ccc(Cl)cc2)CC1 (configuration not stated)	10000	38600	125	–
CC(C)(C)OC(=O)NC(C(=O)Nc1ccc(NC(=O)/C=C/c2ccc(-c3ccc([N+](=O)[O-])cc3)o2)cc1C(=O)c1ccccc1)c1ccc(C(F)(F)F)cc1 (configuration not stated)	50000	–	8	–
